Laboratory results taken from ChEMBL document CHEMBL4699517 (Bioorg Med Chem Lett, 2020).
The source made the active and inactive calls. The calls are words filed in the database; no cut-off is given here.

What was measured:
[1] = molecular target: Phosphatidylinositol 4,5-bisphosphate 3-kinase catalytic subunit gamma isoform (Homo sapiens) (UniProt P48736); experiment: Inhibition of PI3Kgamma in human SUDHL-10 cells assessed as inhibition of cell viability at 100 nM after 72 hrs by CellTiter-Glo luminescent assay; format: cell-based; details: SU-DHL-10
Chain of Phosphatidylinositol 4,5-bisphosphate 3-kinase catalytic subunit gamma isoform (Homo sapiens) (P48736 whole entry, looked up, canonical isoform): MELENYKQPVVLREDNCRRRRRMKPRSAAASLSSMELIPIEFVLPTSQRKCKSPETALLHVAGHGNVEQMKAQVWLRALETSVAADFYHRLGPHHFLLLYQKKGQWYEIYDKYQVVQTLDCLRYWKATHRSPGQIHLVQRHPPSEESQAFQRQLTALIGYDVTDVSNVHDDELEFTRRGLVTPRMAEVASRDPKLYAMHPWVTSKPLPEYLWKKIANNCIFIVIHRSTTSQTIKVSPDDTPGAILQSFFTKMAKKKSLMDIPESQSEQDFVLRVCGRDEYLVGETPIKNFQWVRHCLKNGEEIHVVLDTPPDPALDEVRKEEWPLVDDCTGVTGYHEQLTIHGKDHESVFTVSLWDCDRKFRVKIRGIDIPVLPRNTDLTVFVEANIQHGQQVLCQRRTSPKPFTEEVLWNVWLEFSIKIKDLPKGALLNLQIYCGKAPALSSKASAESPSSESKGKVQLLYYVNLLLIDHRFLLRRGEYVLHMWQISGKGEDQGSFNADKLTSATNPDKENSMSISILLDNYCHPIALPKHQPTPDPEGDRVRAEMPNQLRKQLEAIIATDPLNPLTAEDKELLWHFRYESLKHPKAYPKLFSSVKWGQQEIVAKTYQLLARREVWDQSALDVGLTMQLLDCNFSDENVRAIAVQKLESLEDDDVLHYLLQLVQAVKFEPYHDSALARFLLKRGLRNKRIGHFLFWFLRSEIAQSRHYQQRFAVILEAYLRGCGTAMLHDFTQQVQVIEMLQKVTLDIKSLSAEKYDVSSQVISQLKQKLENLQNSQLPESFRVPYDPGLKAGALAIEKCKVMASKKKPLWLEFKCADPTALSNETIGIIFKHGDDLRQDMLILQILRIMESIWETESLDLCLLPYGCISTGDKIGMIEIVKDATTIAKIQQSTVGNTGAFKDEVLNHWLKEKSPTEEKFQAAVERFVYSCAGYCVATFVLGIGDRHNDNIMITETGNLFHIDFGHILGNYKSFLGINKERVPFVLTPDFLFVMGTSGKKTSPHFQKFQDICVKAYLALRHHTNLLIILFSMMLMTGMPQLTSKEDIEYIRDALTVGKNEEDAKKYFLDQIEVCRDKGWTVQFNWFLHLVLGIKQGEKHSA

[2] = molecular target: Phosphatidylinositol 4,5-bisphosphate 3-kinase catalytic subunit gamma isoform (Homo sapiens) (UniProt P48736); experiment: Inhibition of PI3Kgamma in human RPMI-8226 cells assessed as inhibition of cell viability at 100 nM after 72 hrs by CellTiter-Glo luminescent assay; format: cell-based
[3] = molecular target: Phosphatidylinositol 4,5-bisphosphate 3-kinase catalytic subunit gamma isoform (Homo sapiens) (UniProt P48736); experiment: Inhibition of PI3Kgamma in human Raji cells assessed as inhibition of cell viability at 100 nM after 72 hrs by CellTiter-Glo luminescence assay; format: cell-based
[4] = Toxicity in NOD/SCID mouse assessed as animal death rate at 5 mg/kg, ip dosed 3 times per week and measured after 24 days of treatment; format: organism-based; details: in vivo, time 24 day, read-out: Activity
In short: (§1)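 Six-week-old male NOD/SCID mice, 4 per group, received 5 mg/kg IP every other day, three times per week. Animals were monitored throughout dosing and euthanized after 24 days of treatment. Survival over the dosing period was plotted as a survival curve.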

[5] = Toxicity in NOD/SCID mouse assessed as animal survival at 5 mg/kg, ip dosed 3 times per week and measured after 24 days of treatment; format: organism-based; details: in vivo, time 24 day; in short: as §1
[6] = molecular target: Phosphatidylinositol 4,5-bisphosphate 3-kinase catalytic subunit gamma isoform (Homo sapiens) (UniProt P48736); experiment: Inhibition of PI3Kgamma in human SUDHL-6 cells assessed as inhibition of cell viability at 100 nM after 72 hrs by CellTiter-Glo luminescent assay; format: cell-based; details: SU-DHL-6
[7] = molecular target: Phosphatidylinositol 4,5-bisphosphate 3-kinase catalytic subunit gamma isoform (Homo sapiens) (UniProt P48736); experiment: Inhibition of PI3Kgamma in human MOLT-4 cells assessed as inhibition of cell viability at 100 nM after 72 hrs by CellTiter-Glo luminescent assay; format: cell-based
[8] = Toxicity in NOD/SCID mouse assessed as animal survival at 10 mg/kg, ip dosed 3 times per week and measured after 24 days of treatment; format: organism-based; details: in vivo, time 24 day
[9] = molecular target: Phosphatidylinositol 4,5-bisphosphate 3-kinase catalytic subunit gamma isoform (Homo sapiens) (UniProt P48736); experiment: Inhibition of PI3Kgamma in human LCL-1 cells assessed as inhibition of cell viability at 100 nM after 72 hrs by CellTiter-Glo luminescent assay; format: cell-based
[10] = Toxicity in NOD/SCID mouse assessed as animal survival at 5 to 10 mg/kg, ip dosed 3 times per week and measured at >3 weeks of treatment; format: organism-based; details: in vivo, 504 h, dose 5-10 mg/kg

SMILES	inhibition [1]	inhibition [2]	inhibition [3]	mortality at 576 h [4]	survival at 576 h [5]	inhibition [6]	inhibition [7]	survival at 576 h [8]	inhibition [9]	Activity [10]
COC(=O)[C@@]12OC[C@]34[C@H]([C@@H](O)[C@@H]1O)[C@@]1(C)CC(=O)C(O)=C(C)[C@@H]1C[C@H]3OC(=O)[C@H](OC(=O)C=C(C)C)[C@@H]24	Active	Active	Active	25%	75%	Active	Active	25%	Active	
COC(=O)[C@@]12OC[C@]34[C@H]([C@@H](O)[C@@H]1O)[C@@]1(C)CC(=O)C(OC(=O)[C@@H](C)N)=C(C)[C@@H]1C[C@H]3OC(=O)[C@H](OC(=O)C=C(C)C)[C@@H]24	Active	Active	Active			Active	Active		Active	
COC(=O)[C@@]12OC[C@]34[C@H]([C@@H](O)[C@@H]1O)[C@@]1(C)CC(=O)C(OC(=O)C[C@H](C)N)=C(C)[C@@H]1C[C@H]3OC(=O)[C@H](OC(=O)C=C(C)C)[C@@H]24			Active		100%					Non-Toxic
COC(=O)[C@@]12OC[C@]34[C@H]([C@@H](O)[C@@H]1O)[C@@]1(C)CC(=O)C(OC(=O)C[C@@H](C)N)=C(C)[C@@H]1C[C@H]3OC(=O)[C@H](OC(=O)C=C(C)C)[C@@H]24	Active	Active	Active			Active	Active		Active	
COC(=O)[C@@]12OC[C@]34[C@H]([C@@H](O)[C@@H]1O)[C@@]1(C)CC(=O)C(OC(=O)C[C@H](C)NC(C)=O)=C(C)[C@@H]1C[C@H]3OC(=O)[C@H](OC(=O)C=C(C)C)[C@@H]24	Active	Active	Active			Active	Active		Active	
COC(=O)[C@@]12OC[C@]34[C@H]([C@@H](O)[C@@H]1O)[C@@]1(C)CC(=O)C(OC(=O)CNC(=O)CNC(=O)CN)=C(C)[C@@H]1C[C@H]3OC(=O)[C@H](OC(=O)C=C(C)C)[C@@H]24	Active	Active	Active			Active	Active		Active	
COC(=O)[C@@]12OC[C@]34[C@H]([C@@H](O)[C@@H]1O)[C@@]1(C)CC(=O)C(OC(=O)CNC(=O)OC(C)(C)C)=C(C)[C@@H]1C[C@H]3OC(=O)[C@H](OC(=O)C=C(C)C)[C@@H]24			Active		50%			0%		
COC(=O)[C@@]12OC[C@]34[C@H]([C@@H](O)[C@@H]1O)[C@@]1(C)CC(=O)C(OC(=O)[C@H]5CCCN5)=C(C)[C@@H]1C[C@H]3OC(=O)[C@H](OC(=O)C=C(C)C)[C@@H]24	Active	Active	Active			Active	Active		Active	
